Hits are enriched below; roughly 2.7% of the tested compounds scored in any of these assays.
RBBP9 inh: inhibitors of human serine hydrolase RBBP9; recombinant RBBP9, FP-Rh probe fluorescence polarization; inhibition, % at 7.94 µM; AID 1515; O75884; actives 0.2% (n = 220,000);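 active = inhibition above the campaign mean of all tested compounds plus 3 SD, cut at about 14% in these data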;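 also: plate controls were DMSO wells with RBBP9 for no effect and wells lacking RBBP9 protein for full effect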
Target sequence (O75884 whole entry, looked up): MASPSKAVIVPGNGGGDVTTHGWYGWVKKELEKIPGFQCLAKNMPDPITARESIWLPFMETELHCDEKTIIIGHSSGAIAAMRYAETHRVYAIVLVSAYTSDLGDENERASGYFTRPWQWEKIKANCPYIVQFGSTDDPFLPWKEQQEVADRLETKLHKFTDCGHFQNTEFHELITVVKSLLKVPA
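system = RBBP9 protein | input = RBBP9 at 2.5 µM in dispensed solution, before mixing | measured by = fluorescence polarization (mP), excitation 525 nm, emission 598 nm | incubation = enzyme-compound preincubation 30 min, then probe labeling 45 min, 25 °C | buffer or medium = Tris-NaCl-Pluronic buffer, pH 8.0 | compound = single dose 7.94 µM | also added = FP-Rh probe, 375 nM dispensing solution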
PAD4 inh: inhibitors of human PAD4 | actives 0.41% (n = 330,000) | inhibition, % at 6.36 µM | recombinant PAD4, RCA probe fluorescence polarization | Q9UM07;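 active = percent inhibition above a cutoff equal to the mean of all tested compounds plus 3 SD, cut at about 15% in these data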;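 also: 0% = PAD4 with RCA probe and DMSO and 100% = probe without PAD4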
PRMT1 inh: inhibitors of human PRMT1; actives 1.3% (n = 370,000); recombinant PRMT1, activity-based probe fluorescence polarization; Q99873; inhibition, % at 2.79 µM;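 active = inhibition above about 21% made by adding two undisclosed values, limit read from the data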
GSTO1 counter: blocks human GSTO1 in RBBP9 counter-screen; P78417; recombinant GSTO1, activity-based probe fluorescence polarization; inhibition, % at 5.96 µM; actives 1.1% (n = 300,000); AID 1974;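 active = inhibition above the campaign mean inhibition plus 3 SD, cut at about 35% in these data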;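 also: 0% = GSTO1-1 with DMSO and 100% = wells lacking GSTO1-1 enzyme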
Target sequence (P78417 whole entry, looked up): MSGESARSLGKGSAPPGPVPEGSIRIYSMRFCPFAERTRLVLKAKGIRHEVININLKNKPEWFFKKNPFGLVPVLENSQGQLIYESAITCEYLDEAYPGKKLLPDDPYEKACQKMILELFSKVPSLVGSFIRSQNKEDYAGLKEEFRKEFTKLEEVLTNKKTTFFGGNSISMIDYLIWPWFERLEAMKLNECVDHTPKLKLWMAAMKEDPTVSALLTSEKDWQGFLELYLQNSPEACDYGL
SIAE inh: blocks human sialic acid acetylesterase | Q9HAT2 | SIAE FP-Rh probe binding, fluorescence polarization | inhibition, % at 9.66 µM | actives 0.69% (n = 370,000);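 active = inhibition above a cutoff: mean of compounds within the control limits plus 3 SD of those, cut at about 17% in these data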;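 also: 0% = plate median of compound wells and 100% = probe without SIAE protein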
PRMT1 confirm: confirmation of human PRMT1 inhibitors; AID 687036; recombinant His-PRMT1, activity-based probe fluorescence polarization; actives 42% (n = 3,300); inhibition, % at 2.79 µM; shares compounds with PRMT1 inh;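 active = mean inhibition across replicates above the hit cutoff derived for the earlier primary screen, cut at about 22% in these data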
The depositor's hits bear a star; / = no result given.

SMILES	RBBP9 inh	PAD4 inh	PRMT1 inh	GSTO1 counter	SIAE inh	PRMT1 confirm
CC(=S)/C=C1\Sc2ccccc2N1C	2.8	-3.5	39.3*	-7.2	0.9	17.1
COc1cccc(C(=O)NNC(=O)C2CCCO2)c1 (stereo not drawn)	/	3.8	3.4	7.7	-1.4	/
CCCCC(=O)NC(c1ccc(N(C)C)cc1)c1ccc2cccnc2c1O (stereo not drawn)	/	1.0	-2.9	3.9	13.8	/
Oc1ccc2nnc3c(Br)cnn3c2c1	/	0.0	49.6*	5.6	-8.7	49.6*
CC1=NNC(=O)C1C(c1cccc(O)c1)C(C#N)C#N (stereo not drawn)	11.4	1.3	7.1	1.4	3.9	/
O=C(COC(=O)c1ccccc1)Nc1cc(Cl)ccc1Oc1ccccc1	-7.9	0.2	-0.6	-3.4	-3.1	/
CCC(c1nnnn1Cc1ccco1)N(CCc1ccccc1)Cc1cc2cc(C)ccc2[nH]c1=O (stereo not drawn)	/	-6.9	18.9	-8.4	3.8	/
Fc1ccc(CSc2nnc3ccccn23)c(Cl)c1	-4.0	1.8	45.6*	-0.1	2.9	-2.5
Cc1nc2ccccn2c1-c1ccnc(=S)[nH]1	1.1	13.6	78.9*	6.4	5.5	38.2*
O=C(CSc1nnc(-c2ccc(OC(F)F)cc2)o1)N1CCOCC1	0.6	-4.9	2.7	-2.0	0.8	/
CC(=O)c1ccc(NC(=O)c2cccc(S(=O)(=O)N3CCN(C)CC3)c2)cc1	/	-0.6	-3.9	-5.3	-5.0	/
Cc1ccc(S(=O)(=O)NC(=O)NC(C)(C)C)cc1	-3.6	-3.5	1.9	5.9	2.4	/
O=C(O)c1cccc(-n2c(O)c(C=C3N=c4ccccc4=N3)sc2=S)c1	-6.7	-3.6	31.0*	-20.0	-1.5	5.2
O=C(CSc1nnnn1-c1ccccc1)N1CCc2ccccc21	0.7	0.1	-0.5	-6.6	-0.5	/
COCCN1C(=O)Cc2c1nc(N)c1c(N)nc(N3CCN(c4ccc(F)cc4)CC3)c(C#N)c21	-0.9	-5.5	27.5*	11.0	6.6	15.2
COc1ccc(C2=Nn3c(nnc3-c3ccncc3)SC2)cc1	1.5	0.6	1.7	-6.7	-3.6	/
Cc1ccc(NC(=O)CSc2nc(O)c(Cc3ccccc3)c(=O)n2-c2ccccc2)cc1	1.1	-0.3	32.7*	1.4	2.3	28.9*
COc1ccc(/C=C2\SC(=S)N(C(Cc3ccccc3)C(=O)O)C2=O)cc1 (stereo not drawn)	-1.4	/	3.4	/	-5.7	/
Nc1nc2c(ncn2C2C[C@H](O)[C@@H](CO)O2)c(=O)[nH]1 (stereo partly drawn)	/	-3.3	-6.9	1.8	-7.0	/
Cc1cc2cc(CNC(=O)c3ccco3)ccc2n1C	/	9.4	35.8*	14.8	6.3	2.0
NC(=O)c1c(N)sc2c1CCCC2	10.5	-2.0	40.6*	6.7	2.6	28.9*
O=C(CCSC1=NCCCN1)c1ccc(F)cc1	/	/	30.9*	/	-5.7	47.4*
COc1ccc(C(NC(C)=O)c2ccc3cccnc3c2O)c(OC)c1 (stereo not drawn)	/	-3.6	/	7.0	/	/
CCc1c(O)nc(SCC(=O)Nc2nc3ccccc3s2)n(-c2ccc(C)cc2)c1=O	-6.1	4.5	-4.9	7.6	3.2	/
CCc1c(O)nc(SCC(=O)Nc2cc(C)on2)n(-c2ccccc2)c1=O	/	-1.2	53.1*	1.8	-3.9	23.7*
SMILES	RBBP9 inh	PAD4 inh	PRMT1 inh	GSTO1 counter	SIAE inh	PRMT1 confirm
Clc1nssc1=Nc1ccccc1	0.7	/	/	/	/	/
CCC1(c2ccccc2)NC(=O)N(CC(=O)Nc2ccc(OC)nc2)C1=O (stereo not drawn)	/	-4.0	57.7*	2.9	3.8	55.0*
Cc1ccc(SCC(=O)O/N=C(\N)c2ccc([N+](=O)[O-])cc2)cc1	-0.6	-1.7	-0.5	-4.7	10.3	/
COc1ccc(-n2ccnc(SCC(=O)NCc3ccc(C)cc3)c2=O)cc1Cl	/	-7.6	35.5*	0.7	5.2	20.9
Cc1ccc2[nH]c(=O)c(CN(CCc3ccccc3)C(c3nnnn3Cc3ccco3)C(C)C)cc2c1 (stereo not drawn)	-11.3	-12.8	27.0*	-11.1	-9.6	11.8
Cc1cc(C)c(NC(=O)CS(=O)CC(=O)N2CCN(c3ccc(F)cc3)CC2)c(C)c1 (stereo not drawn)	-4.7	-2.0	0.4	8.3	1.4	/
Cc1ccccc1CS(=O)(=O)Cc1ccc(C(=O)N2CCOCC2)o1	-4.3	0.2	-0.6	2.5	-1.4	/
CN1CCN(CC(=O)N2N=C(c3cccs3)CC2c2ccco2)CC1 (stereo not drawn)	-7.7	-5.0	0.3	0.2	2.1	/
CN(C)C(/C=C/Nc1ccc([N+](=O)[O-])cc1)=C(C#N)C#N	-9.1	-10.5	1.9	1.5	-2.9	/
CN(C)c1ccc(N=Nc2ccc(S(N)(=O)=O)cc2)cc1	/	1.3	-2.7	-4.2	-4.7	/
COc1cc(/C=C/C(=O)c2c(O)cc(C)oc2=O)cc(OC)c1O	-11.5	-7.0	14.4	23.5	2.8	/
O=C(NNc1nc2cc3c(cc2s1)OCCO3)c1ccc(F)cc1	-6.2	-4.0	32.8*	-4.6	0.0	-0.9
Cn1c(=O)n(CCOc2ccc([N+](=O)[O-])cc2)c2ccccc21	0.5	-2.7	-0.9	17.1	-2.8	/
O=C(NC1CCN(Cc2ccccc2)CC1)c1cccc(S(=O)(=O)Nc2ccc(SC(F)F)cc2)c1	/	7.4	41.5*	/	-3.5	57.6*
CC1=C(C(=O)OC(C)C)C(c2ccc(Cl)cc2)n2c(sc(=Cc3ccc(OCC(=O)O)cc3)c2=O)=N1 (stereo not drawn)	/	/	11.9	/	-17.1	/
CN1C(=O)CS(=O)c2ccc(C(=O)NC3CC3)cc21 (stereo not drawn)	-9.2	0.4	37.1*	3.5	2.2	4.0
Fc1ccc(Nc2c3c(nc4ccccc24)CCC3)cc1	-3.1	2.6	-3.4	-3.8	1.0	/
COCCNC(=O)C1CCCN(C(=O)c2oc3ccccc3c2C)CC1 (stereo not drawn)	/	/	45.8*	/	-4.8	2.8
O=C(O)CC(C(=O)O)N1C(=O)/C(=C/c2ccc(-c3nc4ccccc4s3)o2)SC1=S (stereo not drawn)	-1.3	4.4	55.1*	26.2	3.8	-14.6
C=CCSC1=C(C#N)C(c2ccccc2Cl)CC(=O)N1 (stereo not drawn)	-7.5	2.9	45.5*	-3.2	-2.8	13.3
O=C1CCNc2ccc(-c3ccccc3)cc21	3.0	-1.3	74.9*	-3.9	-2.6	79.2*
O=C1CCCN1CCC1CCN(C2CC(=O)N(c3ccc(Cl)cc3)C2=O)CC1 (stereo not drawn)	-0.7	-6.1	50.4*	-1.9	-3.9	9.1
CC(=O)c1ccc(OC(C)C)c(Cc2c(O)nc(N)[nH]c2=O)c1	-6.8	2.8	1.8	1.0	-0.5	/
Cc1ccc(S(=O)(=O)N2CCSC2c2ccco2)cc1 (stereo not drawn)	-4.0	-3.1	31.0*	-2.8	-3.4	7.6
O=C1S/C(=C\c2cccs2)C(=O)N1c1ccc(O)cc1	/	-2.9	1.9	14.6	3.1	/
Cc1cc(C)n(-c2cccc3cccnc23)n1	-3.3	-4.5	-3.8	-4.5	-1.5	/
